The text below walks through data of ChEMBL document CHEMBL1148356, “Synthesis and biological evaluation of 3-heterocyclyl-7,8,9,10-tetrahydro-(7,10-ethano)-1,2,4-triazolo[3,4-a]phthalazines and analogues as subtype-selective inverse agonists for the GABA(A)alpha5 benzodiazepine binding site” (J Med Chem, 2004).

Series [1] deals with GABA-A receptor; alpha-3/beta-3/gamma-2 (Homo sapiens) (UniProt P18507+P28472+P34903). The series is described as follows: Percent change in electrophysiological response in Xenopus oocytes expressing Alpha3-beta3-gamma2 GABA-A receptor. The format is functional, cell-based. The conditions noted are these: Oocyte. The method, boiled down:
(§1)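 Two-electrode voltage clamp on Xenopus oocytes injected with human GABA-A subunit cDNAs, 24-72 h expression, perfused with modified Barth's medium at pH 7.5, clamped between -40 and -70 mV. The GABA EC20 was titrated against a 3 mM GABA maximum. […] Result is % change of control current, mean ± SE of ≥4 oocytes.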

Series [2] deals with T1, GABA-A receptor; alpha-2/beta-3/gamma-2 (Homo sapiens, UniProt P18507+P28472+P47869).
T1 sequence (P18507 whole entry): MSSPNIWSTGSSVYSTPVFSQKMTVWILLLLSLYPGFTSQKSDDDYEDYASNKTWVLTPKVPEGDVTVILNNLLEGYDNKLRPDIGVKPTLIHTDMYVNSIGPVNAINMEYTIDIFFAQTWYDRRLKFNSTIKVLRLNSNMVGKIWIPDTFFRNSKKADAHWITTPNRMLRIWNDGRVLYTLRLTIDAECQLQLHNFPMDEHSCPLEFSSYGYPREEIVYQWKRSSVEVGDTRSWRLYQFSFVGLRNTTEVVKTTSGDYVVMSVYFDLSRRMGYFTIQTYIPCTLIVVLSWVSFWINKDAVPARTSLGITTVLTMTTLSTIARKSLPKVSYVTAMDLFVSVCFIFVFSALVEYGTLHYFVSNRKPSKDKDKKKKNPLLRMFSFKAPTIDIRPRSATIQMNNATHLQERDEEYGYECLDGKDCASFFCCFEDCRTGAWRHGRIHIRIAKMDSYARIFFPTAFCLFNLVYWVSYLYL
T1 sequence (P28472 whole entry): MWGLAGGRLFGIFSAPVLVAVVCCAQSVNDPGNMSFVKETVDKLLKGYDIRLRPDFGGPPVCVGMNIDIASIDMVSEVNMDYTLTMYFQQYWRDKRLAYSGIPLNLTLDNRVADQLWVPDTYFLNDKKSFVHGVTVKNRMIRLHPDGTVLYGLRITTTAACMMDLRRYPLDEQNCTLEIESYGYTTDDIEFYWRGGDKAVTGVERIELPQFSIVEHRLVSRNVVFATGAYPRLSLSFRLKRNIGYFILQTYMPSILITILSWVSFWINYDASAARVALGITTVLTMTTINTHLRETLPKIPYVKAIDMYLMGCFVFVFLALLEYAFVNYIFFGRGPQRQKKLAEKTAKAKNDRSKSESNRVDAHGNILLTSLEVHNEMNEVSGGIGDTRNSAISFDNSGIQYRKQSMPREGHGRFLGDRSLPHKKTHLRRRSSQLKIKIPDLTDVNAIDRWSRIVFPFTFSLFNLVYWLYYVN
T1 sequence (P47869 whole entry): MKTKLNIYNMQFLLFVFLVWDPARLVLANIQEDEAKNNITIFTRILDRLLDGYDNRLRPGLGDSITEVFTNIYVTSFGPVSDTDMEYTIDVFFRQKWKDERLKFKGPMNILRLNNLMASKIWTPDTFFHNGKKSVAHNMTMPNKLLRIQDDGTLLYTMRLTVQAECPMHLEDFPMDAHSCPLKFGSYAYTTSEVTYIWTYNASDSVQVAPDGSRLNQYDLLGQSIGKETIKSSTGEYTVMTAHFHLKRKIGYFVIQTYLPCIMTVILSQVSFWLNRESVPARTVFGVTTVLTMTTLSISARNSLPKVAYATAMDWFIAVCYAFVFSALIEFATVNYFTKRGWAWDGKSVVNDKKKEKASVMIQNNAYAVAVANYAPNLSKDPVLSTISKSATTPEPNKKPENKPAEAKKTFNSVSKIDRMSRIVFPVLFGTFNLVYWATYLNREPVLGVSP
Nature of the series: Binding affinity towards human gamma-aminobutyric-acid A receptor alpha-2-beta-3-gamma-2 using [3H]Ro-151788 expressed in L(tk-) cells. The format is cell-based.

The target of series [3] is T2, GABA-A receptor; alpha-1/beta-3/gamma-2 (Homo sapiens, UniProt P14867+P18507+P28472).
T2 sequence (P14867 whole entry): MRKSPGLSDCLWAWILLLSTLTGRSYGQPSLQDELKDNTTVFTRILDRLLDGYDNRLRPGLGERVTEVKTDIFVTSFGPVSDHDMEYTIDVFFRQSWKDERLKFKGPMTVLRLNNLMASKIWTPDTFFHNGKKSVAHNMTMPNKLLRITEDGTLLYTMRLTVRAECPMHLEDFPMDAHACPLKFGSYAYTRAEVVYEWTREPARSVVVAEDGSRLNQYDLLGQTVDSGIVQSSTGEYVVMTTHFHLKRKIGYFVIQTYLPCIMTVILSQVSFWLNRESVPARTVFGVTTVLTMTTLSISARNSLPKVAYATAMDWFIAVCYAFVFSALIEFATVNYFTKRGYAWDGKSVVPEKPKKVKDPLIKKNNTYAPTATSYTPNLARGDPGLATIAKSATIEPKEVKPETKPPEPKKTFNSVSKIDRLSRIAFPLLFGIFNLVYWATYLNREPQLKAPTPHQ
T2 sequence (P18507 whole entry): T1 sequence (P18507 whole entry)
T2 sequence (P28472 whole entry): T1 sequence (P28472 whole entry)
Nature of the series: Binding affinity towards human alpha-1-beta-3-gamma-2 GABA-A receptor using [3H]Ro-151788 expressed in L(tk-) cells. The class given is cell-based.

Series [4] in a line: Oral bioavailability in rat. The format is ADME, organism-based. The conditions noted are these: in vivo. The method, boiled down: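 Male SD rats with jugular cannulas were fasted overnight and dosed either by tail-vein IV bolus or orally (n = 3 per route). Serial jugular blood samples were taken up to 8 h. Plasma was frozen at −20 °C, protein-precipitated with acetonitrile containing internal standard, and quantified by LC-MS/MS.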

For series [5], the target named is GABA-A receptor; alpha-2/beta-3/gamma-2 (Homo sapiens) (UniProt P18507+P28472+P47869). The series is described as follows: Percent maximum change in electrophysiological response in Xenopus oocytes expressing alpha-2-beta-3-gamma-2 GABA-A receptor. The class given is functional, cell-based. To be noted: Oocyte. The method, boiled down:
as §1

Series [6] has as its target T3, GABA-A receptor; alpha-1/beta-3/gamma-2 (Homo sapiens) (UniProt P14867+P18507+P28472). The series is described as follows: Percent change in electrophysiological response in Xenopus oocytes expressing Alpha1-beta3-gamma2 GABA-A receptor. The format is functional, cell-based. To be noted: Oocyte. The method, boiled down: as §1
Series [7] has as its target T3, GABA-A receptor; alpha-1/beta-3/gamma-2 (Homo sapiens). The series is described as follows: Percent maximum change in electrophysiological response in Xenopus oocytes expressing alpha-1-beta-3-gamma-2 GABA-A receptor. The class given is functional, cell-based. The conditions noted are these: Oocyte. The method, boiled down: as §1
Series [8] has as its target GABA A receptor alpha-4/beta-3/gamma-2 (Homo sapiens, UniProt P18507+P28472+P48169). Nature of the series: Inhibition of [3H]-Ro-15-1788 binding to human alpha-4-beta-3-gamma-2 GABA-A receptor expressed in L(tk-) cells. The class given is cell-based.
Series [9] concerns the target GABA-A receptor; alpha-5/beta-3/gamma-2 (Homo sapiens) (UniProt P18507+P28472+P31644). The series is described as follows: Percent maximum change in electrophysiological response in Xenopus oocytes expressing alpha-5-beta-3-gamma-2 GABA-A receptor. To be noted: Oocyte. The format is functional, cell-based. In short, it runs like this:
as §1

The structures appear in SMILES notation. pKi: −log10 of the molar value.

Chain of GABA A receptor alpha-4/beta-3/gamma-2 (P48169 whole entry, one chain of several): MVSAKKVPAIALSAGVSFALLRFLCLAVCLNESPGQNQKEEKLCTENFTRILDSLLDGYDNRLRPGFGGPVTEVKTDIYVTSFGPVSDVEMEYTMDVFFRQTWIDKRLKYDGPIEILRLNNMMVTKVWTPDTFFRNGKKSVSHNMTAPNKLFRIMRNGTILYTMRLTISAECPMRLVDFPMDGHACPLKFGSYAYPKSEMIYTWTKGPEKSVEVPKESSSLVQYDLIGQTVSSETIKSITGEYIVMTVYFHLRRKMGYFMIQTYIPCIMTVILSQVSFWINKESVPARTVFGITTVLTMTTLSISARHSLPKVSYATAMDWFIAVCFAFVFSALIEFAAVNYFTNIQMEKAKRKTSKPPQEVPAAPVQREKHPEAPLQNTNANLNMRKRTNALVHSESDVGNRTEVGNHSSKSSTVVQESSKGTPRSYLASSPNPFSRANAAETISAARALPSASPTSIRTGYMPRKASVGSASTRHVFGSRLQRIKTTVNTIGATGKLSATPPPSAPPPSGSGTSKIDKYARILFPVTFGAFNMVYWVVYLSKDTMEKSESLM

In the case of `Cc1cc(-c2nnc3c4ccccc4c(OCc4ccccn4)nn23)no1`, the Efficacy in series [1] is -4%; in series [5] it was -7%; in series [6], -2%; in series [7], -14%; in series [9] it was -45%. In addition, the pKi was 8.57 in series [2], 8.85 in series [3] and 6.61 in [8]. In [4], this compound returned a bioavailability of 41%.
